Laboratory results as given in ChEMBL document CHEMBL3352462, “Aldosterone synthase inhibitors as promising treatments for mineralocorticoid dependent cardiovascular and renal diseases” (J Med Chem, 2014).
One block for each compound: values may come before it.

Tests used:
[1] = species: Homo sapiens; experiment: Increase in aldosterone level in sodium depleted healthy human plasma; type: functional
[2] = species: Homo sapiens; experiment: Increase in aldosterone level in sodium depleted healthy human urine; type: functional
[3] = species: Homo sapiens; experiment: Increase in aldosterone level in primary aldosteronism patient plasma at 50 mg, bid for 31 days; type: functional
[4] = species: Homo sapiens; experiment: Decrease in diastolic blood pressure in hypertension patient at 50 mg, bid for 8 weeks; type: functional, Artery
[5] = target: T1, Cytochrome P450 11B2, mitochondrial (Homo sapiens, UniProt P19099); experiment: Inhibition of human CYP11B2 expressed in NCI-H295R cells assessed as reduction in aldosterone formation; type: cell-based
T1 sequence (P19099 whole entry): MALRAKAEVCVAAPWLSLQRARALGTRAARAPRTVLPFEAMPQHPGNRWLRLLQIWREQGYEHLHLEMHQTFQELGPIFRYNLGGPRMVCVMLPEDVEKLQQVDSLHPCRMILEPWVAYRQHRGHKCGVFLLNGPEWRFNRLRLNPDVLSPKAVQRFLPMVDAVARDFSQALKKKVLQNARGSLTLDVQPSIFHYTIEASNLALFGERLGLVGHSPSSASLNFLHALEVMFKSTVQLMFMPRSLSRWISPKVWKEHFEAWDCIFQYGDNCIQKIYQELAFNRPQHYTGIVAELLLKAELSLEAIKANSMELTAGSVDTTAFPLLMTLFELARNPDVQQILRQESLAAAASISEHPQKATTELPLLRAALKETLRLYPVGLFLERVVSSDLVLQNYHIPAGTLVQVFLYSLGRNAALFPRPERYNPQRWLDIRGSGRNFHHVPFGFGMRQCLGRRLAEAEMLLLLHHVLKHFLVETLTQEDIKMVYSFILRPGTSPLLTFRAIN

[6] = species: Homo sapiens; experiment: Selectivity ratio of IC50 for human CYP11B1 to IC50 for human CYP11B2
In short: (§1)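 Whole-cell assay in V79MZ (Chinese hamster lung fibroblast) cells stably expressing human CYP11B2; a parallel line stably expressing human CYP11B1 gives the counter-target IC50. Selectivity is expressed as the CYP11B1/CYP11B2 IC50 ratio.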

[7] = target: T2, Cytochrome P450 1A2 (Homo sapiens, UniProt P05177); experiment: Inhibition of CYP1A2 (unknown origin); type: ADME
T2 sequence (P05177 whole entry): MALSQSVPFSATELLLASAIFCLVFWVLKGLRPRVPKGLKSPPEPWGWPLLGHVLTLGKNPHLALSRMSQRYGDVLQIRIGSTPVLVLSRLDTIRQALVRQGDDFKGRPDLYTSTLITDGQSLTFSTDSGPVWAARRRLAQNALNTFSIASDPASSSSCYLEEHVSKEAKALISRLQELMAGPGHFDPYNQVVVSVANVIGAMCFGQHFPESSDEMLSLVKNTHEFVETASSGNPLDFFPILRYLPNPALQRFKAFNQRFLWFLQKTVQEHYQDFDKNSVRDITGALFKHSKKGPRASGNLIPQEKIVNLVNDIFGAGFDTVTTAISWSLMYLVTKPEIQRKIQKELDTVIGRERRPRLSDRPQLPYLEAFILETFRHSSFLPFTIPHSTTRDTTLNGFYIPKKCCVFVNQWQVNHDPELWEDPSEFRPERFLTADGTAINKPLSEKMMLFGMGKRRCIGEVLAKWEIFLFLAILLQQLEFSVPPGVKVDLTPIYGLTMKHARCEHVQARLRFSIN

[8] = target: T3, Cytochrome P450 11B2, mitochondrial (Rattus norvegicus, UniProt P30099); experiment: Inhibition of aldosterone synthase in rat adrenal assessed as decrease in 18-OH-corticosterone level at 100 uM
T3 sequence (P30099 whole entry): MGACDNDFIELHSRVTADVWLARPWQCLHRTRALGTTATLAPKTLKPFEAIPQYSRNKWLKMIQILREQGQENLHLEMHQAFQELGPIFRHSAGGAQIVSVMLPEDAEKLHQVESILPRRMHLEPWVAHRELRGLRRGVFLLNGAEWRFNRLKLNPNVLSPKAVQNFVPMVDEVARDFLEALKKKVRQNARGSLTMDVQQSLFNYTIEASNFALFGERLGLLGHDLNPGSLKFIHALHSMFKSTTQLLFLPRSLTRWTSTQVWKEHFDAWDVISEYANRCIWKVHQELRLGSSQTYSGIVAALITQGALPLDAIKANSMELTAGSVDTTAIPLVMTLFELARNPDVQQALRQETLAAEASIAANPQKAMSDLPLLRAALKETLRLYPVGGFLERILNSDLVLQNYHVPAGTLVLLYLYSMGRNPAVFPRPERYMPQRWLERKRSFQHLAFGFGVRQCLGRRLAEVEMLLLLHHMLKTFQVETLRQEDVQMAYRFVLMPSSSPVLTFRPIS

[9] = target: T3, Cytochrome P450 11B2, mitochondrial; experiment: Inhibition of aldosterone synthase in rat adrenal assessed as decrease in aldosterone level at 100 uM
[10] = target: T4, Cytochrome P450 11B1, mitochondrial (Homo sapiens, UniProt P15538); experiment: Inhibition of human CYP11B1 expressed in NCI-H295R cells at 100 nM; type: cell-based
T4 sequence (P15538 whole entry): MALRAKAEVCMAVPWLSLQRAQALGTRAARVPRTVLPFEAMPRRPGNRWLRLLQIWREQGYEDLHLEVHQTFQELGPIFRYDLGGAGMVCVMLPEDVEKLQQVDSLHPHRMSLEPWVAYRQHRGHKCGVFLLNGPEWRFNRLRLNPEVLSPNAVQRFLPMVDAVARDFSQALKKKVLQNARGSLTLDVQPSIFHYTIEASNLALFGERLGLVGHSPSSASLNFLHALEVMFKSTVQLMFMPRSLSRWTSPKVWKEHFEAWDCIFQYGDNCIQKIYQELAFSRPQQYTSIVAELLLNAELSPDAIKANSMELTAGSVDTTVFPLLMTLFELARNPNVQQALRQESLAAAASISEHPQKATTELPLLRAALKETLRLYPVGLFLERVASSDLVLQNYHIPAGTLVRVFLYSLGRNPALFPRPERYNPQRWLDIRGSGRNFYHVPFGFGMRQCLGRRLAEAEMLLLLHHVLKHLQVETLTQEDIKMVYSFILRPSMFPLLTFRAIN

[11] = target: T1, Cytochrome P450 11B2, mitochondrial; experiment: Inhibition of human aldosterone synthase
[12] = target: T1, Cytochrome P450 11B2, mitochondrial; experiment: Inhibition of human aldosterone synthase expressed in V79 MZ cells; type: cell-based, V79MZ; in short: as §1
[13] = target: T1, Cytochrome P450 11B2, mitochondrial; experiment: Inhibition of human aldosterone synthase by cell based assay
[14] = system: Rattus norvegicus; experiment: Decrease in myocardial fibrosis in SHR rat at 1.2 mg/kg/day, po; details: Myocardium, read-out: INH
[15] = system: Rattus norvegicus; experiment: Decrease in aldosterone level Wistar rat plasma at 4 mg/kg, po measured after 2 hrs by radioimmunoassay; type: functional
[16] = target: T1, Cytochrome P450 11B2, mitochondrial; experiment: Inhibition of human aldosterone synthase expressed in V79 MZ cells assessed as inhibition of aldosterone synthesis; type: cell-based, V79MZ
[17] = system: Rattus norvegicus; experiment: Decrease in corticosterone level Wistar rat plasma at 4 mg/kg, po measured after 2 hrs by radioimmunoassay; type: functional
[18] = target: T1, Cytochrome P450 11B2, mitochondrial; experiment: Inhibition of human CYP11B2 expressed in G402 cells; type: cell-based, G-402
[19] = Tmax in sodium depleted healthy human; details: in vivo
[20] = Elimination half life in sodium depleted healthy human; details: in vivo
[21] = target: T1, Cytochrome P450 11B2, mitochondrial; experiment: Inhibition of human aldosterone synthase in homogenized rat glomerulosa tissue

Compound: COC(=O)[C@@H]1CC2=CC(=O)CC[C@]2(C)[C@@]23O[C@@H]2C[C@@]2(C)[C@@H](CC[C@@]24CCC(=O)O4)[C@H]13 [EPLERENONE]
Activity [1]: 38%
Activity [2]: 88%
Activity [3]: 89%
Activity [4]: -7.9 mmHg

Compound: CC(O)c1c(F)cncc1-c1cc2cc(Cl)c(F)cc2o1 (stereo not drawn)
IC50 [5]: 2.5 nM
Ratio IC50 [6]: 427

Compound: c1cncc(C2CCCCCCC2)c1
IC50 [7]: > 100000 nM
Ratio IC50 [6]: 50

Compound: CC(=O)S[C@@H]1CC2=CC(=O)C=C[C@]2(C)[C@H]2CC[C@@]3(C)[C@@H]([C@@H]4C[C@@H]4[C@@]34CCC(=O)O4)[C@H]12 [MESPIRENONE]
inhibition at 100 µM [8]: > 40%
inhibition at 100 µM [9]: > 40%

Compound: Cc1cncc(-c2cc3n(n2)CCC(=O)N3)c1
IC50 [12]: 2.2 nM
Ratio IC50 [6]: 128

Compound: COc1cccc2c1CCC1C(c3cnc[nH]3)C21 (stereo not drawn)
IC50 [13]: 41 nM
Ratio IC50 [6]: 2

Compound: N#Cc1ccc([C@H]2CCCc3cncn32)cc1 [DEXFADROSTAT]
inhibition in vivo at 1.2 mg/kg/day [14]: 50%

Compound: CSc1ccc(C2CCCn3cncc32)cc1 (stereo not drawn)
inhibition in vivo at 4 mg/kg [15]: 62%

Compound: CN[C@@H]1C[C@H]2O[C@@](C)([C@@H]1OC)n1c3ccccc3c3c4c(c5c6ccccc6n2c5c31)C(=O)NC4 [STAUROSPORINE]
IC50 [16]: 11 nM

Compound: N#Cc1ccc2c(c1)C1(CCC2)OCCn2cncc21 (stereo not drawn)
inhibition in vivo at 4 mg/kg [15]: 82%
inhibition in vivo at 4 mg/kg [17]: 15%

Compound: Cc1ccncc1-c1cc(F)c2c(c1)CCc1nnc(C)n1-2
Ratio IC50 [6]: 421

Compound: Oc1ccc2c(c1)CC(Cc1ccncc1)C2 (stereo not drawn)
IC50 [13]: 59 nM
Ratio IC50 [6]: < 5

Compound: N#Cc1ccc([C@H]2CCc3cncn32)c(F)c1 [OSILODROSTAT]
Tmax [19]: 1 h
half-life [20]: 4 h

Now from value to compound:

IC50 [5]: 1.4 nM
Compound: Cn1c(=O)oc2cc(-c3cncc(C(O)C(F)(F)F)c3)ccc21 (stereo not drawn)

inhibition at 0.1 µM [10]: 94%
IC50 [11]: 3 nM
Compound: CCOC(=O)c1cncn1C1c2ccccc2C(=O)OC1(C)C (stereo not drawn)

Ratio IC50 [6]: > 1000
Compound: Cn1c(-c2cncc3ccccc23)nc2ccc(F)c(F)c21

IC50 [5]: 5 nM
Compound: CCS(=O)(=O)N(Cc1cncc(-c2cccc(Cl)c2Cl)c1)C1CC1

IC50 [18]: 2.8 nM
Ratio IC50 [6]: 589
Compound: CC1(C)c2cc(Cl)ccc2C(=O)N1c1cncc(C2CCCN(S(C)(=O)=O)C2)n1 (stereo not drawn)

Ratio IC50 [6]: 322
Compound: CCS(=O)(=O)NCc1cncc(-c2c(C)c3ccccc3n2C)c1

IC50 [21]: 50 nM
Compound: c1ccc2c(-c3cccc4cncn34)cccc2c1
